Measured values from different studies.
Protocols differ between the studies behind these lines. Converted amounts (≈) assume the structure as drawn.

COc1cc(N=C2C(=O)N(Cc3ccccc3)c3ccccc32)cc(OC)c1 — IC50 (L02; cell growth or viability, MTT; 48 h): > 100 µM
C[C@H]1CNCCCN1c1nccc(-c2noc([C@@]3(C)CCCc4sc(N)c(C#N)c43)n2)n1 — EC50 (BaF3; cell growth or viability; 72 h): 0.959 µM
O=C1C(=Nc2ccccc2Br)c2ccccc2N1Cc1ccccc1 — IC50 (L02; cell growth or viability, MTT; 48 h): 66.2 µM
Nc1ccn([C@@H]2CS[C@H](CO)O2)c(=O)n1 — EC50 (Hepatitis B virus; viral replication, inhibitor, qPCR; HepDES19; 72 h): 0.4 µM
Nc1nn2c(-c3ccco3)cc(-c3ccc(OCc4ccccc4)cc3)nc2c1N=Nc1ccc(F)cc1 — MIC (Saccharomyces cerevisiae; microbial growth, broth dilution; ATCC9763): 31.3 µg/mL (≈ 62 µM)
C[C@H]1CN(C)CCCN1c1nccc(-c2noc([C@@]3(C)CCCc4sc(N)c(C#N)c43)n2)n1 — EC50 (BaF3; cell growth or viability; 72 h): 0.41 µM
Cc1nc(NC(=O)N2CCC[C@H]2C(N)=O)sc1-c1ccnc(C(C)(C)C(F)(F)F)c1 — EC50 (CAL-51; cell growth or viability, ATP luminescence; 5 days): 26 µM
Cc1nc(Nc2ncc(C(=O)Nc3c(C)cccc3Cl)s2)cc(N2CC[C@H](O)C2)n1 — inhibition (NALM-6; cell growth or viability, ATP luminescence; 10 µM, 72 h): 68%
O=C1Nc2ccccc2C1=Nc1cccc(Cl)c1 — IC50 (L02; cell growth or viability, MTT; 48 h): 16 µM
CCOC(=O)C1=C(CN2CCC[C@H]2C(=O)Nc2ccc(B(O)O)cc2)NC(c2nccs2)=N[C@H]1c1ccc(F)cc1Br — EC50 (Hepatitis B virus; viral replication, inhibitor, qPCR; HepDES19; 72 h): 1 µM
CC(C)c1cccc(C(C)C)c1N=C1C(=O)N(Cc2ccc(Br)cc2)c2ccccc21 — IC50 (L02; cell growth or viability, MTT; 48 h): > 100 µM
CCOC(=O)C1=C(CN2CCN(Cc3ccc(B4OC(C)(C)C(C)(C)O4)cc3)CC2)NC(c2nccs2)=NC1c1ccc(F)cc1Br (stereo not shown) — EC50 (Hepatitis B virus; viral replication, inhibitor, qPCR; HepDES19; 72 h): 1.2 µM
O=C1Nc2ccccc2C1=Nc1ccccc1I — IC50 (L02; cell growth or viability, MTT; 48 h): 77.5 µM
CNC(=S)NN=Cc1ccc([N+](=O)[O-])cc1 — IC50 (Leishmania tropica; parasite growth; J774.A1; 72 h, intracellular, amastigote): 258 µM
C[C@H](Nc1ccc2c(c1)OCCn1cc(N3C(=O)OC[C@H]3C(F)F)nc1-2)C(N)=O — EC50 (CAL-51; cell growth or viability, ATP luminescence; 5 days): 1.26 µM
CNC(=S)NN=Cc1ccc(O)c(OC)c1 — IC50 (Leishmania tropica; parasite growth; J774.A1; 72 h, intracellular, amastigote): 248 µM
CCOC(=O)C1=C(CN2CCC(C(=O)Nc3cccc(B(O)O)c3)C2)NC(c2nccs2)=NC1c1ccc(F)cc1Br (stereo not shown) — EC50 (Hepatitis B virus; viral replication, inhibitor, qPCR; HepDES19; 72 h): 0.9 µM
COc1ccc(C=NNC(=S)Nc2cccnc2)cc1 — IC50 (Leishmania tropica; parasite growth; J774.A1; 72 h, intracellular, amastigote): 350 µM
CCOC(=O)C1=C(CN2CCC[C@@H]2C(=O)Nc2cccc(B(O)O)c2)NC(c2nccs2)=N[C@H]1c1ccc(F)cc1Br — EC50 (Hepatitis B virus; viral replication, inhibitor, qPCR; HepDES19; 72 h): 0.12 µM
